From article PMC9035732 (Photoacoustics, 2022)

Assays:
[1] = tested on: orthotopic human HCC xenograft tumors (SK-Hep1); type: in vivo, mouse; conditions: 1.75 h post-injection, mean±SD, n = 8 mice per group; λex = 785 nm
Summary of the method: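 Tumors were orthotopic SK-Hep1 xenografts in female athymic nude mice; the cells were first grown subcutaneously in the hind flank. Mice received IRDye800-labeled target or control peptide i.v. Other groups were pre-blocked with unlabeled peptide or given ICG. Paired white-light and fluorescence laparoscopic images were taken at 1.75 h post-injection. Ultrasound and MR confirmed tumor location.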

[2] = tested on: orthotopic human HCC xenograft tumors (SK-Hep1); test: In vivo photoacoustic imaging of orthotopic human HCC xenograft tumors; parameters: species or system mouse; conditions: intravenous, peptide 300 μM in 200 μL PBS; ICG 2.46 mg/kg; λex = 774 nm
Summary of the method: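 Mice were female athymic nude mice bearing orthotopic SK-Hep1 tumors, which were first established subcutaneously in the flank. IRDye800-labeled target or control peptide was given i.v. in 200 µL PBS. Blocking groups got unlabeled peptide injected beforehand, and ICG 2.46 mg/kg i.v. served as comparator. 3D photoacoustic images (excitation 774 nm) were taken before and at 0.5, 1, 1.5, 1.75, 2, 4 and 24 h. Intensity came from 2D maximum-intensity projections, with pre-injection images as background, and was expressed as tumor/background ratio.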

CC1(C)C(/C=C/C=C/C=C/C=C2\N(CCCCS(=O)(=O)O)c3ccc4ccccc4c3C2(C)C)=[N+](CCCCS(=O)(=O)[O-])c2ccc3ccccc3c21 [ICG, Indocyanine green]
mean T/B ratio, laparoscopic fluorescence imaging [1]: 0.87 ± 0.2 | time of peak photoacoustic intensity in tumor post-injection [2]: not observed within 24 h
